TPT1 inh: blocks Candida albicans tRNA 2'-phosphotransferase; recombinant caTPT1, FP RNA substrate dephosphorylation; inhibition, % at 5 µM; 0.81% of 300,000 active; AID 1962;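 active = inhibition above the mean of all tested compounds plus 3 SD, set per screening campaign, cut at about 24% in these data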;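 also: plate controls were DMSO alone for no effect and ferristatin control at 100 nM for full effect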
Rpn11 inh: inhibitors of human proteasome Rpn11; O00487; human 26S proteasome, Ub4-pepOG fluorescence polarization; 20S core pre-blocked with epoxomicin; inhibition, % at 20 µM; 0.59% of 360,000 active; AID 588493;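 active = inhibition at 20 µM, scaled to each plate's controls, above about 33%, limit read from the data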
CSN inh: blocks human CSN-mediated cullin deneddylation; Q92905; Purified CSN, SCF-Nedd8-OG deneddylation, fluorescence polarization; inhibition, % at 12.5 µM; 0.38% of 360,000 active; AID 651999;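 active = pattern-corrected inhibition above about 35%, with an unprinted fluorescence ratio check between 0.5 and 1.5, limit read from the data, passing the limit was not always enough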;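 also: 0% = enzyme with substrate and 100% = substrate without enzyme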
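Assay system: purified human Csn5 enzyme expressed in HEK293T cells; Input: 0.24 nM Csn5 enzyme, final concentration; Reagent: 10 nM SCFSkp2-Nedd8OG; Compound dosing: 12.5 µM single point; Times: reaction 90 min, room temperature; Technique: fluorescence polarization readout.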
HNF4A DNA FP: change in binding of human HNF4 alpha to DNA; HNF4a-FITC DNA binding, fluorescence polarization, 1 h; activity change, % at 10 µM; 0.3% of 360,000 active; in the data active = activity change above about 30%, passing the limit was not always enough
caTPT1 confirm: confirmation of Candida albicans TPT1 inhibitors. inhibition, % at 5 µM. AID 2149. 74% of 2,400 active. shares compounds with TPT1 inh. recombinant caTPT1, fluorescence polarization, RNase T1 coupled;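 active = inhibition above the primary screen limit, the mean inhibition of all tested compounds plus 3 SD, cut at about 25% in these data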
RNase T1 counter: blocks Aspergillus oryzae RNase T1, a TPT1 counter-screen. shares compounds with TPT1 inh. RNase T1 cleavage, fluorescence polarization, 1536-well. inhibition, % at 5 µM. 83% of 2,400 active;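 active = inhibition above the solvent-only control well mean plus 3 SD, limit set per screening run, cut at about 23% in these data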;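 also: plate controls were DMSO wells with enzyme for no effect and wells without RNase T1 for full effect; inhibitors block cleavage so intact labeled substrate keeps polarization high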
Rpn11 inh conf: Rpn11 inhibition confirmation, single concentration; 29% of 1,900 active; shares compounds with Rpn11 inh; purified human 26S proteasome, Ub4-pepOG fluorescence polarization; proteasome pretreated with epoxomicin; inhibition, % at 20 µM
MMP-2 inh: MMP-2 (human) inhibition counter-screen; shares compounds with Rpn11 inh; recombinant MMP-2, FRET peptide cleavage fluorescence; inhibition, % at 20 µM; 4% of 1,900 active; AID 602330;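 also: human MMP-2 activated beforehand with APMA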
Thrombin FP: thrombin (bovine) inhibition counter-screen | shares compounds with Rpn11 inh | 13% of 1,900 active | bovine thrombin cleavage of Ub4-pepOG, fluorescence polarization | inhibition, % at 20 µM;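 active = mean inhibition at least 40% at 20 µM, or signal 3 deviations below plate average, so some actives read negative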;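 also: plate controls were thrombin with DMSO for no effect and buffer wells lacking thrombin for full effect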
Target sequence (P00735 whole entry, looked up): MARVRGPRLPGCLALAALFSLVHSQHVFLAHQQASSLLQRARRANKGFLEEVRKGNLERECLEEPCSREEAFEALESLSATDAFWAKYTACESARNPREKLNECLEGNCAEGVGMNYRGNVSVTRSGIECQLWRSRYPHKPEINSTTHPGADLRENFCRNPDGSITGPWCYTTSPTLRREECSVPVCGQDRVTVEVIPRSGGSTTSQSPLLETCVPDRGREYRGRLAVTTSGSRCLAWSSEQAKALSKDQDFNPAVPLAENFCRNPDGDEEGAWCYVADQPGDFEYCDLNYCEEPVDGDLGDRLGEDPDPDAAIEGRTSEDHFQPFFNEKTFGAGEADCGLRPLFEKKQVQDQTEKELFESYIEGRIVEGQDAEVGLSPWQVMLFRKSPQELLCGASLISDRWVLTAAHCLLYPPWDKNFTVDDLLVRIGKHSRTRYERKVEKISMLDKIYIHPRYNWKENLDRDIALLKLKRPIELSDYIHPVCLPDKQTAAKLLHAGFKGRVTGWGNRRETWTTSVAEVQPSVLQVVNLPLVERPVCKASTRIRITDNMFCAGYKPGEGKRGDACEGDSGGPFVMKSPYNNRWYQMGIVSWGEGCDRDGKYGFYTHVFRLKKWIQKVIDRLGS
An asterisk follows results filed as active; nt = no result given. Most compounds without a hit are left out; they make up all but 1.5% or so of the library. Rule as the data show it, unless noted: active = inhibition above about 40%; inactive = the rest.

SMILES	TPT1 inh	Rpn11 inh	CSN inh	HNF4A DNA FP	caTPT1 confirm	RNase T1 counter	Rpn11 inh conf	MMP-2 inh	Thrombin FP
O=[N+]([O-])c1ccc(N/N=C\c2cccn2-c2ccccc2)nc1	88.3*	58.0*	18.2	33.7	78.4*	90.2*	44.4*	-12.5	8.9
COc1ccc(-[n+]2c(C)cc(/C=C3\Sc4ccccc4N3C)cc2C)cc1	90.5*	83.2*	21.3	49.6*	123.1*	128.0*	49.5*	-23.9	-22.5
COc1ccc(-c2cc(C(F)(F)F)nc(SCCC(=O)N3CCN(C)CC3)n2)cc1	nt	-0.5	-0.3	1.6	nt	nt	nt	nt	nt
Nc1c(C(=O)N/N=C/c2ccc(F)cc2)oc2nc(-c3ccccc3)cc(-c3ccco3)c12	34.2*	43.9*	10.2	32.8	108.7*	111.5*	94.4*	-18.5	20.4
Oc1ccc(C=Nc2ccc(N3CCOCC3)cc2)c(O)c1	-0.1	4.9	9.7	2.2	nt	nt	nt	nt	nt
COc1ccc(NC(=O)c2cccc(S(=O)(=O)NCc3ccccc3)c2)cc1S(N)(=O)=O	nt	-7.9	2.0	-1.8	nt	nt	nt	nt	nt
Cc1cc(C)c2nc(NNC(=O)c3cc(=O)c4ccccc4o3)sc2c1	24.9*	47.2*	9.6	11.7	27.1*	40.8*	34.3	-17.8	8.9
Cc1cccc(S(=O)(=O)c2c(N)n(Cc3ccco3)c3nc4ccccc4nc23)c1	23.4	nt	17.4	8.7	nt	nt	nt	nt	nt
CCc1nnc(NS(=O)(=O)c2ccc(NC(=O)c3ccc(Cl)cc3)cc2)s1	-1.3	0.9	-2.0	-1.0	nt	nt	nt	nt	nt
COc1nc(N)c(S(=O)(=O)c2ccccc2)cc1C#N	29.8*	54.1*	12.2	15.8	29.8*	40.9*	13.0	-38.9	-10.8
COc1ccc(NS(=O)(=O)c2cc(NC(=O)[C@@H](NC(=O)c3ccccc3)C(C)C)ccc2C)cc1	-1.9	5.6	-2.2	-2.4	nt	nt	nt	nt	nt
COc1ccc2c(C)cc(SCC#N)nc2c1	40.5*	41.0*	12.7	12.4	40.5*	49.0*	36.6	-63.7	18.8
ClCC1NCC(c2ccccc2Cl)c2c1[nH]c1ccccc21 (centres undefined)	88.8*	71.5*	20.4	-13.6	14.2	20.8	33.0	37.6	18.2
CCN(CC)c1c(C)nc2ccc(C(=O)NCc3ccc4c(c3)OCO4)cn12	nt	-4.6	3.5	-0.7	nt	nt	nt	nt	nt
CCC1=[N+](CC(=O)c2ccc(C)cc2)CCn2cccc21	60.7*	75.4*	5.6	-5.6	9.3	10.6	3.2	17.9	-6.5
COc1ccccc1NC(=O)CSc1nc(N)c(C#N)cc1C#N	32.2*	49.8*	7.3	19.9	38.7*	50.2*	70.7*	-26.1	47.3*
COc1ccc(/C=C2\CCC(C3CCCC3)C2=O)c(OC)c1 (centres undefined)	1.6	7.2	3.3	1.1	nt	nt	nt	nt	nt
COc1ccc(N=Cc2oc3ccc4ccccc4c3c2O)cc1	114.1*	55.5*	22.8	34.7	71.0*	75.2*	59.8*	-41.9	21.3
COc1cc(CNC(=O)Nc2nc(C(N)Cc3ccc(C(F)(F)F)cc3)cs2)cc(OC)c1OC (centres undefined)	nt	0.4	2.5	3.7	nt	nt	nt	nt	nt
CS(=O)(=O)N(CC(=O)Nc1ccccc1C(=O)N1CCCC1)c1ccccc1Br	-3.3	2.7	2.6	-2.0	nt	nt	nt	nt	nt
Cc1ccc(/C=C(\C#N)C(=O)Nc2c(C)cccc2C)s1	30.0*	85.1*	35.4*	29.1	40.6*	52.9*	96.4*	-8.3	80.3*
CC(C)C(NS(=O)(=O)c1cccc2nsnc12)C(=O)N1CCCCC1 (centres undefined)	3.3	0.7	1.8	-0.5	nt	nt	nt	nt	nt
Oc1ccccc1N=Nc1nc(-c2ccccc2)c(-c2ccccc2)[nH]1	45.7*	54.5*	4.6	22.8	57.9*	69.0*	22.7	10.4	20.1
